From the EternaBench riboswitch data

Test system: MS2 coat protein
Assay: apparent Kd, MS2 coat protein; higher = weaker binding; RNA-MaP array
Summary of the method: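 Designed RNAs were transcribed in place on an Illumina sequencing chip from sequenced DNA templates. At room temperature and with or without input ligand, they were incubated with fluorescently labeled MS2 coat protein from 1.5 nM to 3 μM, for 0.8–1.5 h at the lowest and 10–20 min at the highest concentrations. Apparent Kd is the median of the binding-curve fits made per cluster, with designs measured on fewer than 10 clusters excluded.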

[1] = designed as: ON switch for flavin mononucleotide, no ligand
[2] = ligand present: flavin mononucleotide, designed as: ON switch for flavin mononucleotide
[3] = designed as: OFF switch for flavin mononucleotide, no ligand
[4] = ligand present: flavin mononucleotide, designed as: OFF switch for flavin mononucleotide
[5] = designed as: OFF switch for tryptophan, no ligand
[6] = ligand present: tryptophan, designed as: OFF switch for tryptophan
[7] = designed as: ON switch for theophylline, no ligand
[8] = ligand present: theophylline, designed as: ON switch for theophylline
[9] = designed as: OFF switch for theophylline, no ligand
[10] = ligand present: theophylline, designed as: OFF switch for theophylline

Row | Sequence | apparent Kd [1] | apparent Kd [2] | apparent Kd [3] | apparent Kd [4] | other results
1 | CCUAACCACAAGAAGGAUGAGAUGCGGCAUUUCAUAGGAUAUUGAUCACAUGAGGAUCACCCAUGUUGCCGUAAGGCGCUAGUC | 321 nM | 136 nM | – | – | –
2 | CCUUCAGAUGAGAAGGCCAUCUACGGCUGGACACGGCAGUAACAUGAGGAUCACCCAUGUUUAAUGGAGGAUAUCAACGGAAGC | 12.3 nM | 8.94 nM | – | – | –
3 | CGACAUUCAGGAUAUACAUGAGGAUCACCCAUGUUGAGAAGCACAAGAUACCAUAAAAGUAGAAGGGAACAAAA | – | – | 13.3 nM | 9.81 nM | –
4 | CGAGUCUAGGAGAAGGCAUACAUGAGGAUCACCCAUGUCAAAGGGCACGUAACGAUAAUCCACCAUGAGGAUAUCCUGUUUAGA | – | – | 26.3 nM | 21.7 nM | –
5 | CGAUGCGCAUUAUCCCACUGGUAUGAGUCUCGAGGACCGGUACGGCCGCCACUCGCUACCGUACAUGAGGAUCACCCAUGUAUUA | – | – | – | – | apparent Kd [5]: 28 nM; apparent Kd [6]: 45.9 nM
6 | CGCGUCCCGGACGAUACCAGAUAUGAGCGACACAUGAGGAUCACCCAUGUCAAUCAUGAGAUCCCUUGGCAGCGUUUGCACAACU | – | – | – | – | apparent Kd [7]: 162 nM; apparent Kd [8]: 209 nM
7 | CGUAGGAUCGUGGAUACCAGUACCGCCCACGACAUGAGGAUCACCCAUGUAGGUAAUCUUUACCCUUGGCAGCCAUUUUUUUCUG | – | – | – | – | apparent Kd [7]: 45.6 nM; apparent Kd [8]: 52.9 nM
8 | CGUAUUGCUCGUUAGGAUAUCCAAUCUGAAACAUGAGGAUCACCCAUGUAGCCAGCAUCACAUGAGGAGAAGGAACAAGAUAAACG | 16.6 nM | 8.89 nM | – | – | –
9 | CGUCUACAUGAGGAUCACCCAUGUCAGGAUAUACACCAACAACCUUCGCGAGAUAGGUGUAGAAGGGACGGGUA | – | – | 8.76 nM | 13.5 nM | –
10 | CGUGUAGGGUAGGAUAUUCGAACACCACAAGGAGAAGAAGGACCUACAUGAGGAUCACCCAUGUGGUUAAUGGC | – | – | 112 nM | 225 nM | –
11 | CGUUAAGAACAGAAGGCCGAGAUAAUGUUCAGCGGAGGAUAUGUGGAAGAUAGAACAUGAGGAUCACCCAUGUCAACUAGUACC | 6.01 nM | 5.82 nM | – | – | –
12 | CGUUAGACAGGAUAUACACUGGGAAGCGCGGUUUGCGGGAGACAUGAGGAUCACCCAUGUAGAAGGGUCCGGCA | – | – | 9.14 nM | 9.4 nM | –
13 | CUAAAGGAUGAAGGAUAUUUGAGUGACACGCAGAAAGAAGGUCAAGCUUACAUGAGGAUCACCCAUGUGCGUGAGUGCAGGUGC | – | – | 14.4 nM | 13.3 nM | –
14 | CUCAAACAUGAGGAUCACCCAUGUAAGGAUAUCCGUAAUAAAUUUGGUAAGAGGCGGCGGAGAAGGUACGCAGC | – | – | 19.1 nM | 17.9 nM | –
15 | CUCAGUGUGUAGAAGGUUUGCAUAGAAACAUCAAAAGGAUAUACAUGGUGAAGCCUUGAAACAUGAGGAUCACCCAUGUCUACG | 632 nM | 392 nM | – | – | –
16 | CUGAGCAAAGGAUAUACUAAUUGUGAGUGACCCAGUUAACGACAUGAGGAUCACCCAUGUAGAAGGUUGGAACA | – | – | 26.4 nM | 24.6 nM | –
17 | CUGGUUGCCGGUUGCGACACAUGAGGAUCACCCAUGUAUACCGAGGAUAUGUGGAGCUGUAGAUGACAGAAGGCGGUGAGUAUC | 53.7 nM | 38.1 nM | – | – | –
18 | CUUUAACAUGAGGAUCACCCAUGUCCGAUGAAUUUAGGAUAUCGCAUUGGUCGUAUGAGGCGAGAAGGAAAUUGUC | 28.4 nM | 12.8 nM | – | – | –
19 | GAAAGAUGAGGAUAUACAUGAGGAUCACCCAUGUGAUUAAAUUGAACACCGAAUUACUGUAGAAGGCAUAAACC | – | – | 19.9 nM | 16.8 nM | –
20 | GACGAGAGACAGAAGGCUCGACUGUGGCUACGAGAUCUGAAAACAUGAGGAUCACCCAUGUUUCGAGAGGAUAUGUCGAAUUAU | – | – | 129 nM | 397 nM | –
21 | GAGGAGUAGUAGUCCGACACAUGAGGAUCACCCAUGUUAUGGAGAAGGCCGGAUCUGAGUAGAGCGGAGGAUAUCCUGAAUUAA | 26.7 nM | 19.8 nM | – | – | –
22 | GAUUGCAUCGAUUCUCCACUCGCACCUGAUACCAGCGAUAGAAUUCGCCCUUGGCAGCAGUACACAUGAGGAUCACCCAUGUUAU | – | – | – | – | apparent Kd [9]: 30.7 nM; apparent Kd [10]: 75 nM
23 | GCACAAUUAGGAUAUACAUGGGUAUAGGGUGAGACGAAUGCACAUGAGGAUCACCCAUGUAGAAGGAAUCGUCA | – | – | 303 nM | 332 nM | –
24 | GCAGUGCGUGAGGAUAUGUGAGUGAACACACACACAGAAGGCACAACAUGAGGAUCACCCAUGUUCCUGGUGCC | – | – | 7.62 nM | 7.95 nM | –
25 | GCCAUAAUCUGAGGAUAUAGAGAGAUAAGGAAGCACAUGAGGAUCACCCAUGUCCGUGGUAUAGGCAAGAAGGCAGCUGGAAUC | 15.3 nM | 15.7 nM | – | – | –
26 | GCUCACAUGAGGAUCACCCAUGUCACGAGGUGAUGAUGAACAAGAAGGAAACUCAUAUGAUCAGUUUAGGAUAUUGCCCAGCGA | – | – | 791 nM | 460 nM | –
27 | GCUCAUUGCGAGGAUAUUGGAAGAGUGUAAACUCAAGAAGGCGCAACAUGAGGAUCACCCAUGUGAACCCAAAU | – | – | 7.91 nM | 14 nM | –

Row | Sequence | apparent Kd [1] | apparent Kd [2] | apparent Kd [3] | apparent Kd [4] | other results
28 | GCUCCGCUAGCAGGAUAUGUAGGGGGAUUAUUGAUUGGGCGUAACAUGAGGAUCACCCAUGUUCCACAGAAGGGCUGGAGAAGA | – | – | 107 nM | 68.3 nM | –
29 | GCUGUAAAGGAGAAGGUGAAUCGUAAGCUUGGUCAAGGAUAUCCGACUGGACAUGGCUGCAGACAUGAGGAUCACCCAUGUGCG | – | – | 237 nM | 113 nM | –
30 | GGAUGGGUGGAAGGAUAUGAGCCCAGGACAUGAGGAUCACCCAUGUGUAGUUCAGUCUCUAAUUCUCAGAAGGUCCAGAUUCUA | – | – | 18.1 nM | 21.5 nM | –
31 | GGCCAGGCAGCGGCCGCCACUUAGUGGGCCGAAUGUCCUUUGCUGAACAUGAGGAUCACCCAUGUAAGGACCGGGCUGUUCCGCA | – | – | – | – | apparent Kd [5]: 30.5 nM; apparent Kd [6]: 69.5 nM
32 | GGCGCUACGCCGGUACAUGAGGAUCACCCAUGUCCAUAUGUAAGAAGGUCUGGCGGGACGACAAAGAAGGAUAUUACAGAUUGC | 33.7 nM | 24.9 nM | – | – | –
33 | GGCUAACAUGAGGAUCACCCAUGUAUUGAUACCAGUAUUUGAAAAUACCCUUGGCAGCAAAUGAAGAGCGUAGCAGGGUCGAUUA | – | – | – | – | apparent Kd [7]: 11.3 nM; apparent Kd [8]: 16.8 nM
34 | GGGCGACUGCAAGGAUAUCUCGAAGUGAGUGGCAGAGAAGGUGCACGUACAUGAGGAUCACCCAUGUGAACUUAUUGGUCAAGG | – | – | 25.2 nM | 21.9 nM | –
35 | GGUCAACGAUUUUACAUGAGGAUCACCCAUGUUACGGUCGCCGAGGAUAUGUCAGGAUUAUCACAACAGAAGGCGGAAGACACC | 16.5 nM | 9.4 nM | – | – | –
36 | GUAGCUGAGUGUGAUACCAGAAACGACGUCCUUUAUCAUAACAUGAGGAUCACCCAUGUCUUCCCUUGGCAGCACUUUUCGGUCU | – | – | – | – | apparent Kd [9]: 36.9 nM; apparent Kd [10]: 64.8 nM
37 | GUAGUGCUAAGAGGAUAUACGUUCUGCACAUGAGGAUCACCCAUGUACAAGGAGCCCAACCGGCGGUAGAAGGCUUUGACAGGA | 17.4 nM | 11.3 nM | – | – | –
38 | GUCAAAUGUCAGAAGGUAGUGAUGUACUAAGGCUAAGGAUAUGAAGAAAAGAAAAUUACCGUUGACAUGAGGAUCACCCAUGUC | 13.8 nM | 9.86 nM | – | – | –
39 | GUCAUCUGUUUAGGAUAUGCGGUAGACACCGGGCGAGAAACAUGAGGAUCACCCAUGUUCGGAUUGCAGAAGGAAACGGCAAUA | 13.6 nM | 17 nM | – | – | –
40 | GUGAAGAUCCUAGGAUAUGAGACACCCGUAAGCUCAGAAGGAGGACGCGUAGAGGGUAACAUGAGGAUCACCCAUGUGAGUAAG | 16.9 nM | 12.2 nM | – | – | –
41 | GUGAAGUUAGUGAGCGUUAGUCAAGCCAAACGAGGACCGGUACGGCCGCCACUCGCGCAUCGACAUGAGGAUCACCCAUGUGCCG | – | – | – | – | apparent Kd [5]: 14.6 nM; apparent Kd [6]: 17.7 nM
42 | GUGCAGUUAUUAGGAUAUAAGACAUGGGACAUGAGGAUCACCCAUGUCGUAAGAAAUACCGUUGAUUAGAAGGAAUUCCGGCAC | 1010 nM | 283 nM | – | – | –
43 | GUGGGACAUGAGGAUCACCCAUGUGACGAUACCAGUCAAUUGAUGGACCCUUGGCAGCGUUGGUAUUGCGGGUAGGCGAGAUAAG | – | – | – | – | apparent Kd [7]: 43.2 nM; apparent Kd [8]: 45.4 nM
44 | GUUGAGGGCGUGCACAUGAGGAUCACCCAUGUUCUACCUAUCGAGGAUAUAUCUGUAGGAUCAGAAUAGAAGGCGAGCAAGGUC | – | – | 21.4 nM | 14.8 nM | –
45 | UAACCACCGCAGGAUAUGCUAUGUUCAGUGUCUGCAGAAGGGCGUACAUGAGGAUCACCCAUGUAGUGACCUCA | – | – | 95.2 nM | 110 nM | –
46 | UAAGUACGACAGAAGGGAUGAAAUUAUAACAAAUCAGGAUAUGUGAGUUACCAAUGCAAGCAUUACAUGAGGAUCACCCAUGUG | 16.9 nM | 10.1 nM | – | – | –
47 | UACAAAGAAUAGGAUAUCGAGAGGUAAUUUGGGCGAGAAGGAUUCACAUGAGGAUCACCCAUGUAGGCGGAUCU | – | – | 30.7 nM | 40.9 nM | –
48 | UAGAGCUCGCAAGGAUAUAACGCACAGAAACAUGAGGAUCACCCAUGUGGAAAGGAUCAACGUCGUUAGAAGGUGCAGAAAUAU | 47.4 nM | 22 nM | – | – | –
49 | UAGCUGCUUCAGAAGGCCGUUGGGUGAAAACGCUCCGGGUGCCACAUGAGGAUCACCCAUGUUUCGGAGGAUAUGAAAGCAUCC | – | – | 47.8 nM | 201 nM | –
50 | UAUCGAAGGUUUAAGGAUAUCGGCAGGCUCACAUGAGGAUCACCCAUGUCGCGAACAUCGCGCUACGAGAAGGUAAUCUUGAUGCA | 58.9 nM | 24.3 nM | – | – | –
51 | UAUUGUAUAGGAUAUACAUGAGGAUCACCCAUGUUCGAUGUUUGGAGCCUGCUUCAUAGUAGAAGGAUACGCCC | – | – | 16.3 nM | 16.7 nM | –
52 | UCAAUUGAGGUCAAGGAUAUCUAGAAACAGACAUGAGGAUCACCCAUGUGCACAGCAUAAACGAGAGAGAAGGUGAGGCAUAUUGA | 42.7 nM | 26.5 nM | – | – | –
53 | UCACGUCGCCGAGGAUAUGAUUACCGCUCUCCAUCAGAAGGCGGCGCGUGGUCCACAACAUGAGGAUCACCCAUGUCGAUUGAG | 64.9 nM | 10.7 nM | – | – | –
54 | UCCUUUAGACAUGAGGAUCACCCAUGUAGCCUCACUGUUCGUAGAAGGACACCGCUGUUCAAGCUGUAGGAUAUACGGAGGAUC | – | – | 468 nM | 319 nM | –
